In brackets after ≈: the same amount, converted by molar mass.
Key:
Assay type in all cases: functional
Enterococcus faecalis [1] = assay: Antimicrobial activity against vancomycin A-resistant Enterococcus faecalis BM 4166
Method in brief: (§1)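 MIC measured in a microtiter plate-based antimicrobial assay, in μg/mL. VanA E. faecalis BM4166 is vancomycin- and teicoplanin-resistant; VanB E. faecalis ATCC 51299 is vancomycin-resistant and teicoplanin-sensitive. Both strains carry a vancomycin-inducible resistance pathway, switching from D-Ala-D-Ala to D-Ala-D-Lac cell-wall precursors on glycopeptide exposure.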

Staphylococcus aureus = assay: Antimicrobial activity against Staphylococcus aureus ATCC 25923
Enterococcus faecalis [2] = assay: Antimicrobial activity against vancomycin B-resistant Enterococcus faecalis ATCC 51299; method in brief: as §1

Row | Compound | MIC (Enterococcus faecalis [1]) [µg/mL] | MIC (Staphylococcus aureus) [µg/mL] | MIC (Enterococcus faecalis [2]) [µg/mL]
1 | CN[C@H](CC(C)C)C(=O)N[C@H]1C(=O)N[C@@H](CC(N)=O)C(=O)N[C@H]2C(=O)N[C@H]3C(=O)N[C@H](C(=O)N[C@@H](C(=O)O)c4cc(OC)cc(OC)c4-c4cc3ccc4OC)[C@H](O)c3ccc(c(Cl)c3)Oc3cc2cc(c3OC)Oc2ccc(cc2Cl)[C@H]1O | 80 (≈ 66.7 µM) | 1.25 (≈ 1.04 µM) | 2.5 (≈ 2.08 µM)
2 | CN[C@H](CC(C)C)C(=O)N[C@H]1C(=O)N[C@@H](CC(N)=O)C(=O)N[C@H]2C(=O)N[C@H]3C(=O)N[C@H](C(=O)N[C@@H](C(=O)OC)c4cc(OC)cc(OC)c4-c4cc3ccc4OC)[C@H](O)c3ccc(c(Cl)c3)Oc3cc2cc(c3OC)Oc2ccc(cc2Cl)[C@H]1O | 40 (≈ 32.9 µM) | 1.25 (≈ 1.03 µM) | 1.25 (≈ 1.03 µM)
3 | CN[C@H](CC(C)C)C(=O)N[C@H]1C(=O)N[C@@H](CC(N)=O)C(=O)N[C@H]2C(=O)N[C@H]3C(=O)N[C@H](C(=O)N[C@H](C(=O)O)c4cc(O)cc(O)c4-c4cc3ccc4O)[C@H](O)c3ccc(c(Cl)c3)Oc3cc2cc(c3O)Oc2ccc(cc2Cl)[C@H]1O [VANCOMYCIN AGLYCON] | > 100 | 0.6 (≈ 0.525 µM) | > 40
4 | CN[C@H](CC(C)C)C(=O)N[C@H]1C(=O)N[C@@H](CC(N)=O)C(=O)N[C@H]2C(=O)N[C@H]3C(=O)N[C@H](C(=O)N[C@H](C(=O)O)c4cc(O)cc(O)c4-c4cc3ccc4O)[C@H](O)c3ccc(c(Cl)c3)Oc3cc2cc(c3O[C@@H]2O[C@H](CO)[C@@H](O)[C@H](O)[C@H]2O[C@H]2C[C@](C)(N)[C@H](O)[C@H](C)O2)Oc2ccc(cc2Cl)[C@H]1O [VANCOMYCIN] | 2000 (≈ 1380 µM) |  | 120 (≈ 82.8 µM)
5 | CN[C@@H](CC(C)C)C(=O)N[C@H]1C(=O)N[C@@H](CC(N)=O)C(=O)N[C@H]2C(=O)N[C@H]3C(=O)N[C@H](C(=O)N[C@@H](C(=O)O)c4cc(O)cc(O)c4-c4cc3ccc4O)[C@H](O)c3ccc(c(Cl)c3)Oc3cc2cc(c3O[C@@H]2O[C@H](CO)[C@@H](O)[C@H](O)[C@H]2O[C@H]2C[C@](C)(NCc3ccc(-c4ccc(Cl)cc4)cc3)[C@H](O)[C@H](C)O2)Oc2ccc(cc2Cl)[C@H]1O | 10 (≈ 6.06 µM) | 0.03 (≈ 0.0182 µM) | 0.03 (≈ 0.0182 µM)
6 | CN[C@H](CC(C)C)C(=O)N[C@H]1C(=O)N[C@@H](CC(N)=O)C(=O)N[C@H]2C(=O)N[C@H]3C(=O)N[C@H](C(=O)N[C@@H](C(=O)O)c4cc(OC)cc(OC)c4-c4cc3ccc4OC)[C@H](O)c3ccc(c(Cl)c3)Oc3cc2cc(c3O)Oc2ccc(cc2Cl)[C@H]1O | 640 (≈ 540 µM) |  | 10 (≈ 8.43 µM)
7 | CN[C@H](CC(C)C)C(=O)N[C@H]1C(=O)N[C@@H](CC(N)=O)C(=O)N[C@H]2C(=O)N[C@H]3C(=O)N[C@H](C(=O)N[C@@H](C(=O)O)c4cc(O)cc(O)c4-c4cc3ccc4O)[C@H](O)c3ccc(c(Cl)c3)Oc3cc2cc(c3OC)Oc2ccc(cc2Cl)[C@H]1O | 240 (≈ 207 µM) | 1.25 (≈ 1.08 µM) | 40 (≈ 34.5 µM)
8 | CN[C@H](CC(C)C)C(=O)N[C@H]1C(=O)N[C@@H](CC(N)=O)C(=O)N[C@H]2C(=O)N[C@H]3C(=O)N[C@H](C(=O)N[C@@H](C(=O)O)c4cc(OC)cc(O)c4-c4cc3ccc4OC)[C@H](O)c3ccc(c(Cl)c3)Oc3cc2cc(c3O)Oc2ccc(cc2Cl)[C@H]1O | 640 (≈ 546 µM) | 10 (≈ 8.53 µM) | 120 (≈ 102 µM)
9 | CN[C@H](CC(C)C)C(=O)N[C@H]1C(=O)N[C@@H](CC(N)=O)C(=O)N[C@H]2C(=O)N[C@H]3C(=O)N[C@H](C(=O)N[C@@H](C(=O)O)c4cc(OC)cc(OC)c4-c4cc3ccc4O)[C@H](O)c3ccc(c(Cl)c3)Oc3cc2cc(c3O)Oc2ccc(cc2Cl)[C@H]1O | 640 (≈ 546 µM) | 10 (≈ 8.53 µM) | 120 (≈ 102 µM)

Source: ChEMBL document CHEMBL1255221, “Synthesis and evaluation of selected key methyl ether derivatives of vancomycin aglycon” (2010)
